Publication PMC3086141 (Circulation. Cardiovascular interventions, 2011)

How the values were obtained:
[1] = Quantification of bivalirudin concentration in plasma of PCI patients; type: in vivo; conditions: both, human, iv, Residual plasma drug levels two hours after discontinuation of infusion, 2 h POST, LC/MS/MS
Procedure, shortened: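 Test compound given to 22 PCI patients as an IV bolus followed by continuous infusion. Plasma sampled at baseline, about 5 min post-bolus, 30 min into infusion (or at PCI end if earlier), and 5 min, 15 min and 2 h after infusion stopped. Levels measured by LC/MS/MS with a […] detection threshold. Data given as mean ± SD.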

[2] = PCI patients; bolus of 1.0 mg/kg followed by infusion of 2.5 mg/kg/h; cited from earlier work

CC[C@H](C)[C@H](NC(=O)[C@H](CCC(=O)O)NC(=O)[C@H](CCC(=O)O)NC(=O)[C@H](Cc1ccccc1)NC(=O)[C@H](CC(=O)O)NC(=O)CNC(=O)[C@H](CC(N)=O)NC(=O)CNC(=O)CNC(=O)CNC(=O)CNC(=O)[C@@H]1CCCN1C(=O)[C@H](CCCNC(=N)N)NC(=O)[C@@H]1CCCN1C(=O)[C@H](N)Cc1ccccc1)C(=O)N1CCC[C@H]1C(=O)N[C@@H](CCC(=O)O)C(=O)N[C@@H](CCC(=O)O)C(=O)N[C@@H](Cc1ccc(O)cc1)C(=O)N[C@@H](CC(C)C)C(=O)O [bivalirudin]
level at time molar [1]: 200 nM
Mean steady-state bivalirudin plasma levels, original dosage [2]: 5.6 µM
Terminal half-life, original dosage [2]: 25 min
